The text below walks through data of ChEMBL document CHEMBL4316637, “Highly Modified Lanostane Triterpenes from Fruiting Bodies of the Basidiomycete Tomophagus sp” (J Nat Prod, 2019).

Where only a bound is given, the exact number is not on record here.

The first assay deals with Vero. Kind of assay: Cytotoxicity against African green monkey Vero cells by GFP based microplate assay. The class given is cell-based. The following applies: Chlorocebus sabaeus. In outline:
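Vero cells (nonmalignant African green monkey kidney […]) tested with a green fluorescent protein microplate assay.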
Regarding `CC(=O)O[C@@H]1C[C@H]([C@H](C)[C@@H]2CC=C(C)C(=O)O2)[C@@]2(C)CCC3=C(CC[C@@H]4C(=C3)C=CC(=O)OC4(C)C)[C@]12C`, half-maximal inhibition (IC50) required 11 µM.
Same read-out and setting: in the case of `CC(=O)OC[C@@]1(CCC(=O)O)C2=CC[C@]3(C)[C@@H]([C@H](C)[C@@H]4CC=C(C)C(=O)O4)CC[C@@]3(C)C2=CC[C@H]1C(C)(C)O` it was 88 µM.
For `CC1=CC[C@@H]([C@@H](C)[C@H]2CC[C@@]3(C)C4=C(CC[C@]23C)[C@@]2(C)[C@H](O)C[C@H](O)C(C)(C)[C@@H]2CC4)OC1=O`, the 50% inhibitory concentration (IC50) (usually the midpoint of a concentration-inhibition curve) is > 106 µM.
The same measure, in the same setting: the value for `CC1=C[C@H](O)[C@@H]([C@@H](C)[C@H]2C[C@@H](O)[C@@]3(C)C4=C(C=C5C=CC(=O)OC(C)(C)[C@@H]5CC4)CC[C@]23C)OC1=O` was 39 µM.

The test system of the next assay is Mycobacterium tuberculosis. Description: Antitubercular activity against Mycobacterium tuberculosis H37Ra by GFP based microplate assay. The class given is functional.
Conditions: not given
In a few lines: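 Whole-cell assay on M. tuberculosis H37Ra growth, read by green fluorescent protein signal in microplates; activity given as MIC in μg/mL.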
Consider `CC(=O)O[C@@H]1C[C@H]([C@H](C)[C@@H]2CC=C(C)C(=O)O2)[C@@]2(C)CCC3=C(CC[C@@H]4C(=C3)C=CC(=O)OC4(C)C)[C@]12C`, for which the minimum inhibitory concentration (MIC) – broadly, the smallest concentration in the dilution series that meets the test's criterion for growth inhibition – is > 50 µg/mL.
Consider `CC(=O)OC[C@@]1(CCC(=O)O)C2=CC[C@]3(C)[C@@H]([C@H](C)[C@@H]4CC=C(C)C(=O)O4)CC[C@@]3(C)C2=CC[C@H]1C(C)(C)O`, for which the minimal inhibitory concentration (MIC) was > 50 µg/mL.
Still for that read-out and setting: in the case of `CC1=CC[C@@H]([C@@H](C)[C@H]2CC[C@@]3(C)C4=C(CC[C@]23C)[C@@]2(C)[C@H](O)C[C@H](O)C(C)(C)[C@@H]2CC4)OC1=O` it was > 50 µg/mL; in that of `CC1=C[C@H](O)[C@@H]([C@@H](C)[C@H]2C[C@@H](O)[C@@]3(C)C4=C(C=C5C=CC(=O)OC(C)(C)[C@@H]5CC4)CC[C@]23C)OC1=O`, > 50 µg/mL.

The subject of the next assay is Plasmodium falciparum. Description: Antimalarial activity against Plasmodium falciparum K1 infected in human type A+ erythrocytes incubated for 24 hrs followed by [G-3H]-hypoxanthine incorporation and measured after 18 hrs by liquid scintillation counting method. The class given is functional, organism-based.
Conditions: not given
In outline:
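P. falciparum K1 (multidrug-resistant strain), tested in duplicate with the microculture radioisotope technique; IC50 derived.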
For the compound `CC(=O)O[C@@H]1C[C@H]([C@H](C)[C@@H]2CC=C(C)C(=O)O2)[C@@]2(C)CCC3=C(CC[C@@H]4C(=C3)C=CC(=O)OC4(C)C)[C@]12C`, the half-inhibitory concentration (IC50) was 18 µM.
Compound `CC(=O)OC[C@@]1(CCC(=O)O)C2=CC[C@]3(C)[C@@H]([C@H](C)[C@@H]4CC=C(C)C(=O)O4)CC[C@@]3(C)C2=CC[C@H]1C(C)(C)O` had an IC50 of 5.5 µM.
As for `CC1=CC[C@@H]([C@@H](C)[C@H]2CC[C@@]3(C)C4=C(CC[C@]23C)[C@@]2(C)[C@H](O)C[C@H](O)C(C)(C)[C@@H]2CC4)OC1=O`, the IC50 was > 21 µM.
Still for that read-out and setting: the value for `CC1=C[C@H](O)[C@@H]([C@@H](C)[C@H]2C[C@@H](O)[C@@]3(C)C4=C(C=C5C=CC(=O)OC(C)(C)[C@@H]5CC4)CC[C@]23C)OC1=O` was > 20 µM.
